The record followed here is ChEMBL document CHEMBL5046272, “Discovery of Potent, Selective, and In Vivo Efficacious AKT Kinase Protein Degraders via Structure-Activity Relationship Studies” (J Med Chem, 2022).

Usually GI50 stands for the concentration giving 50% growth inhibition.

Activity calls are given as the source filed them. No cut-off for these calls is given here.

One experiment concerns PC-3. As to the kind of experiment: Antiproliferative activity against human PC-3 cells assessed as inhibition of cell growth measured after 5 days by IncuCyte zoom live cell analysis. It is filed as functional. Conditions: PC-3, 120 h, time 5 day. The method in brief:
(§1)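 Cells grown in DMEM with 10% FBS at 37 °C, 5% CO₂. Seeded at 1–3 × 10³ cells/well in triplicate with serial compound dilutions for 5 days. Growth was taken as confluence from IncuCyte phase-contrast images of live cells. Three independent experiments.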

The subject of the next experiment is MDA-MB-468. The experiment is described as follows: Antiproliferative activity against human MDA-MB-468 cells assessed as cell growth by measured after 5 days by IncuCyte zoom live cell analysis. It is filed as functional. Conditions: MDA-MB-468, 120 h, time 5 day. The essentials:
as §1

Experiment [1] deals with T1, von Hippel-Lindau disease tumor suppressor/AKT (Homo sapiens) (UniProt P31751+Q9Y243+P31749+P40337). As to the kind of experiment: Protac activity at VHL/AKT in human BT-474 cells assessed as reduction in total AKT protein level at 1 to 10 uM measured after 24 hrs by Western blot analysis. It is filed as cell-based. Conditions: dose 1-10 µM. The essentials: (§2)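 BT474 cells treated 24 h at 1, 5 or 10 μM, alongside AZD5363 (1 μM) and the matching E3 ligand VHL-1 or pomalidomide (1 μM). Lysates in urea/SDS sample buffer were run on 4–12% Bis-Tris gels and blotted to PVDF. Blots probed for total AKT, P-AKT S473, P-PRAS40 T246 and P-S6 S240/244, with β-actin loading control and chemiluminescent detection.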
On the technique in general: A western blot detects proteins with antibodies after separation by electrophoresis.

A short description of experiment [2]: Protac activity at CRBN/AKT in human BT-474 cells assessed as reduction in AKT protein level at 1 to 10 uM measured after 24 hrs by Western blot analysis. Conditions: dose 1-10 µM.
For a further experiment, the system named is BT-474. As to the kind of experiment: Inhibition of colony formation in human BT-474 cells at 0.1 to 10 uM incubated for 14 days by replacing culture medium for every 2 days by crystal violet staining based assay. Conditions: dose 0.1-10 µM, time 14.0 day. It is filed as functional, cell-based. The essentials: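 BT474 cells cultured 14 days with compound. Medium plus compound was replaced every 2 days. Viable cells were then stained with 0.5% crystal violet.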

Experiment [3] is described as follows: Protac activity at CRBN/AKT in human BT-474 cells assessed as reduction in AKT protein level at 10 uM measured after 24 hrs by Western blot analysis.
Experiment [4] addresses T1, von Hippel-Lindau disease tumor suppressor/AKT (Homo sapiens). As to the kind of experiment: Protac activity at VHL/AKT in human BT-474 cells assessed as inhibition of downstream signalling by measuring reduction in PRAS40 phosphorylation at T246 residue at 5 uM measured after 24 hrs Western blot analysis. It is filed as cell-based. The method in brief: as §2

Turning to `NC1(C(=O)N[C@@H](CCN2CCN(C(=O)CCOCCOCCOCCOCCOCCNc3cccc4c3C(=O)N(C3CCC(=O)NC3=O)C4=O)CC2)c2ccc(Cl)cc2)CCN(c2ncnc3[nH]ccc23)CC1` (stereo partly drawn), the GI50 in the experiment with PC-3 was 10.8 µM; with MDA-MB-468 it was 4.8 µM.
Take `Cc1ncsc1-c1ccc(CNC(=O)[C@@H]2C[C@@H](O)CN2C(=O)[C@@H](NC(=O)CCOCCOCCOCCOCCOCCC(=O)N2CCN(CC[C@H](NC(=O)C3(N)CCN(c4ncnc5[nH]ccc45)CC3)c3ccc(Cl)cc3)CC2)C(C)(C)C)cc1`: the result in experiment [1] was inactive.
As to `NC1(C(=O)N[C@@H](CCN2CCN(C(=O)CNc3cccc4c3C(=O)N(C3CCC(=O)NC3=O)C4=O)CC2)c2ccc(Cl)cc2)CCN(c2ncnc3[nH]ccc23)CC1` (stereo partly drawn), in experiment [2], the outcome was inactive.
With `Cc1ncsc1-c1ccc(CNC(=O)[C@@H]2C[C@@H](O)CN2C(=O)[C@@H](NC(=O)COCCOCCOCCOCCOCC(=O)N2CCN(CC[C@H](NC(=O)C3(N)CCN(c4ncnc5[nH]ccc45)CC3)c3ccc(Cl)cc3)CC2)C(C)(C)C)cc1`, the outcome in experiment [1] was inactive.
Turning to `Cc1ncsc1-c1ccc(CNC(=O)[C@@H]2C[C@@H](O)CN2C(=O)[C@@H](NC(=O)CCCCCCCCCCCC(=O)N2CCN(CC[C@H](NC(=O)C3(N)CCN(c4ncnc5[nH]ccc45)CC3)c3ccc(Cl)cc3)CC2)C(C)(C)C)cc1`, the inhibition entry in the experiment with BT-474 is “Active”.
For the compound `NC1(C(=O)N[C@@H](CCO)c2ccc(Cl)cc2)CCN(c2nc[nH]c3nccc2-3)CC1` [CAPIVASERTIB], the GI50 with PC-3 was found to be 6.5 µM; in the experiment with MDA-MB-468 it was 3.8 µM.
As for `NC1(C(=O)N[C@@H](CCN2CCN(C(=O)CCCCNc3cccc4c3C(=O)N(C3CCC(=O)NC3=O)C4=O)CC2)c2ccc(Cl)cc2)CCN(c2ncnc3[nH]ccc23)CC1` (stereo partly drawn), in experiment [2], the outcome was Active.
Regarding `NC1(C(=O)N[C@@H](CCN2CCN(C(=O)CCOCCOCCOCCOCCOCCNc3cccc4c3CN(C3CCC(=O)NC3=O)C4=O)CC2)c2ccc(Cl)cc2)CCN(c2ncnc3[nH]ccc23)CC1` (stereo partly drawn), in experiment [3], the result was inactive.
`NC1(C(=O)N[C@@H](CCN2CCN(C(=O)CCCCCCCNc3cccc4c3C(=O)N(C3CCC(=O)NC3=O)C4=O)CC2)c2ccc(Cl)cc2)CCN(c2ncnc3[nH]ccc23)CC1` (stereo partly drawn): the result in experiment [2] was inactive.
Turning to `NC1(C(=O)N[C@@H](CCN2CCN(C(=O)CCOCCOCCOCCOCCOCCCc3cccc4c3C(=O)N(C3CCC(=O)NC3=O)C4=O)CC2)c2ccc(Cl)cc2)CCN(c2ncnc3[nH]ccc23)CC1` (stereo partly drawn), in the experiment on BT-474, the inhibition result was “inactive”. The result in experiment [3] was inactive.
As to `Cc1ncsc1-c1ccc(CNC(=O)[C@@H]2C[C@@H](O)CN2C(=O)[C@@H](NC(=O)CCCC(=O)N2CCN(CC[C@H](NC(=O)C3(N)CCN(c4ncnc5[nH]ccc45)CC3)c3ccc(Cl)cc3)CC2)C(C)(C)C)cc1`, the outcome in experiment [1] was inactive.
Still for that read-out and setting: with `Cc1ncsc1-c1ccc(CNC(=O)[C@@H]2C[C@@H](O)CN2C(=O)[C@@H](NC(=O)COCCOCC(=O)N2CCN(CC[C@H](NC(=O)C3(N)CCN(c4ncnc5[nH]ccc45)CC3)c3ccc(Cl)cc3)CC2)C(C)(C)C)cc1` the entry was “inactive”; with `Cc1ncsc1-c1ccc(CNC(=O)[C@@H]2C[C@@H](O)CN2C(=O)[C@@H](NC(=O)CCC(=O)N2CCN(CC[C@H](NC(=O)C3(N)CCN(c4ncnc5[nH]ccc45)CC3)c3ccc(Cl)cc3)CC2)C(C)(C)C)cc1`, “inactive”.
As for `Cc1ncsc1-c1ccc(CNC(=O)[C@@H]2C[C@@H](O)CN2C(=O)[C@@H](NC(=O)CCCCC(=O)N2CCN(CC[C@H](NC(=O)C3(N)CCN(c4ncnc5[nH]ccc45)CC3)c3ccc(Cl)cc3)CC2)C(C)(C)C)cc1`, the inhibition entry in experiment [4] is “inactive”. Besides, the result in experiment [1] was Active.
In the case of `Cc1ncsc1-c1ccc(CNC(=O)[C@@H]2C[C@@H](O)CN2C(=O)[C@@H](NC(=O)CCOCCOCCOCCC(=O)N2CCN(CC[C@H](NC(=O)C3(N)CCN(c4ncnc5[nH]ccc45)CC3)c3ccc(Cl)cc3)CC2)C(C)(C)C)cc1`, the result in experiment [1] was inactive.
Take `NC1(C(=O)N[C@@H](CCN2CCN(C(=O)CCOCCNc3cccc4c3C(=O)N(C3CCC(=O)NC3=O)C4=O)CC2)c2ccc(Cl)cc2)CCN(c2ncnc3[nH]ccc23)CC1` (stereo partly drawn): the outcome in experiment [3] was Active.
For the compound `Cc1ncsc1-c1ccc(CNC(=O)[C@@H]2C[C@@H](O)CN2C(=O)[C@@H](NC(=O)COCC(=O)N2CCN(CC[C@H](NC(=O)C3(N)CCN(c4ncnc5[nH]ccc45)CC3)c3ccc(Cl)cc3)CC2)C(C)(C)C)cc1`, in experiment [1], the result was Active.
On to `Cc1ncsc1-c1ccc([C@H](C)NC(=O)[C@@H]2C[C@@H](O)CN2C(=O)[C@@H](NC(=O)CCCCCCCCCC(=O)N2CCN(CC[C@H](NC(=O)C3(N)CCN(c4ncnc5[nH]ccc45)CC3)c3ccc(Cl)cc3)CC2)C(C)(C)C)cc1`, for which the inhibition result with BT-474 is “Active”.
`Cc1ncsc1-c1ccc(CNC(=O)[C@@H]2C[C@@H](O)CN2C(=O)[C@@H](NC(=O)CCOCCOCCC(=O)N2CCN(CC[C@H](NC(=O)C3(N)CCN(c4ncnc5[nH]ccc45)CC3)c3ccc(Cl)cc3)CC2)C(C)(C)C)cc1`: in experiment [1], the outcome was inactive.
Still for that read-out and setting: with `Cc1ncsc1-c1ccc(CNC(=O)[C@@H]2C[C@@H](O)CN2C(=O)[C@@H](NC(=O)CCOCCC(=O)N2CCN(CC[C@H](NC(=O)C3(N)CCN(c4ncnc5[nH]ccc45)CC3)c3ccc(Cl)cc3)CC2)C(C)(C)C)cc1` the entry was “inactive”.
The same measure, in the same setting: with `Cc1ncsc1-c1ccc(CNC(=O)[C@@H]2C[C@@H](O)CN2C(=O)[C@@H](NC(=O)CCOCCOCCOCCOCCC(=O)N2CCN(CC[C@H](NC(=O)C3(N)CCN(c4ncnc5[nH]ccc45)CC3)c3ccc(Cl)cc3)CC2)C(C)(C)C)cc1` the entry was “inactive”.
On to `Cc1ncsc1-c1ccc(CNC(=O)[C@@H]2C[C@@H](O)CN2C(=O)[C@@H](NC(=O)COCCOCCOCC(=O)N2CCN(CC[C@H](NC(=O)C3(N)CCN(c4ncnc5[nH]ccc45)CC3)c3ccc(Cl)cc3)CC2)C(C)(C)C)cc1`, for which the result in experiment [1] was inactive.
As for `Cc1ncsc1-c1ccc(CNC(=O)[C@@H]2C[C@@H](O)CN2C(=O)[C@@H](NC(=O)CCCCCC(=O)N2CCN(CC[C@H](NC(=O)C3(N)CCN(c4ncnc5[nH]ccc45)CC3)c3ccc(Cl)cc3)CC2)C(C)(C)C)cc1`, the inhibition entry in experiment [4] was “inactive”. Also, the outcome in experiment [1] was Active.
For `Cc1ncsc1-c1ccc(CNC(=O)[C@@H]2C[C@@H](O)CN2C(=O)[C@@H](NC(=O)CCCCCCCCCC(=O)N2CCN(CC[C@H](NC(=O)C3(N)CCN(c4ncnc5[nH]ccc45)CC3)c3ccc(Cl)cc3)CC2)C(C)(C)C)cc1`, in the experiment on BT-474, the inhibition entry was “Active”.
Turning to `NC1(C(=O)N[C@@H](CCN2CCN(C(=O)CCNc3cccc4c3C(=O)N(C3CCC(=O)NC3=O)C4=O)CC2)c2ccc(Cl)cc2)CCN(c2ncnc3[nH]ccc23)CC1` (stereo partly drawn), the result in experiment [2] was inactive.
Regarding `NC1(C(=O)N[C@@H](CCN2CCN(C(=O)CCOCCOCCOCCOCCOCCOc3cccc4c3C(=O)N(C3CCC(=O)NC3=O)C4=O)CC2)c2ccc(Cl)cc2)CCN(c2ncnc3[nH]ccc23)CC1` (stereo partly drawn), the inhibition entry with BT-474 is “inactive”. The outcome in experiment [3] was inactive.
Turning to `NC1(C(=O)N[C@@H](CCN2CCN(C(=O)CCCCCCNc3cccc4c3C(=O)N(C3CCC(=O)NC3=O)C4=O)CC2)c2ccc(Cl)cc2)CCN(c2ncnc3[nH]ccc23)CC1` (stereo partly drawn), in experiment [2], the result was inactive.
